Activity calls are given as the source filed them. The rule behind the calls is not given here.
Experiments:
A549 = test: Cytotoxicity against human A549 cells after 96 hrs by SRB assay; assay type: functional, cell-based
Procedure, shortened: (§1)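 Monolayer cultures kept in RPMI 1640 with 10% heat-inactivated FBS and penicillin/streptomycin at 37 °C, 5% CO2. Exponentially growing cells were seeded and treated 24 h later with serial dilutions (0–30 µM) for 96 h, with DMSO or DMF at most 0.5% final. Cells were fixed with 10% TCA at 4 °C and stained with 0.4% SRB for about 30 min. Plates were washed with 1% acetic acid and the dye dissolved in 10 mM Tris base. Absorbance was read at 570 nm and survival taken relative to untreated controls. IC50 was estimated from dose–response curves, averaged from at least 5 independent experiments.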

518A2 [1] = test: Induction of apoptosis in human 518A2 cells after 24 to 48 hrs by DNA laddering assay; assay type: functional, cell-based
Procedure, shortened: (§2)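 About 1×10^6 cells were grown in 25 cm2 flasks to 80% and exposed to compound-loaded medium for 24–48 h, with blank medium as control. Cells were collected from the supernatant (300 g, 4 °C), washed in PBS and lysed. Lysates were digested with RNase for 2 h at 37 °C, then with proteinase K for 12 h at 50 °C. DNA was run on agarose gel electrophoresis ([…], 2 h).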

MCF7 = test: Cytotoxicity against human MCF7 cells after 96 hrs by SRB assay; assay type: functional, cell-based; procedure, shortened: as §1
8505C [2] = test: Cytotoxicity against human 8505C cells after 96 hrs by SRB assay; assay type: functional, cell-based; procedure, shortened: as §1
NIH3T3 = test: Cytotoxicity against mouse NIH/3T3 cells after 96 hrs by SRB assay; assay type: cell-based; procedure, shortened: as §1
[3] = Cytotoxicity against human 518A2 cells after 96 hrs by SRB assay; assay type: functional, cell-based; procedure, shortened: as §1
DLD-1 = test: Cytotoxicity against human DLD1 cells after 96 hrs by SRB assay; assay type: functional, cell-based; procedure, shortened: as §1
8505C [4] = test: Induction of apoptosis in human 8505C cells after 24 to 48 hrs by DNA laddering assay; assay type: functional, cell-based; procedure, shortened: as §2
[5] = Cytotoxicity against human A253 cells after 96 hrs by SRB assay; assay type: functional, cell-based; procedure, shortened: as §1
A2780 = test: Cytotoxicity against human A2780 cells after 96 hrs by SRB assay; assay type: functional, cell-based; procedure, shortened: as §1
8505C [6] = test: Induction of apoptosis in human 8505C cells assessed as induction of cell death after 24 to 48 hrs by AO/PI exclusion dye assay; assay type: functional, cell-based
Procedure, shortened: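 About 1×10^6 cells were grown in 25 cm2 flasks to 80% and given compound-loaded medium for 24–48 h, with blank medium as control. Cells were recovered from the supernatant (300 g, 4 °C), washed and resuspended in PBS. They were mixed 1:1 with AO/PI solution and viewed by fluorescence microscopy: green cells were scored as apoptotic, red as necrotic.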

[7] = Cytotoxicity against human WW030272 cells after 96 hrs by SRB assay; assay type: cell-based; procedure, shortened: as §1
8505C [8] = test: Induction of apoptosis in human 8505C cells assessed as blebbing of nuclear membrane at 30 uM after 24 hrs by acridine orange based fluorescence microscopy analysis; assay type: functional, cell-based
Procedure, shortened: (§3)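 They were treated with 30 µM compound, and the next day washed with PBS and stained with acridine orange. Living cells were inspected by fluorescence microscopy for chromatin condensation and nuclear membrane blebbing.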

8505C [9] = test: Induction of apoptosis in human 8505C cells assessed as condensation of chromatin at 30 uM after 24 hrs by acridine orange based fluorescence microscopy analysis; assay type: functional, cell-based; procedure, shortened: as §3
518A2 [10] = test: Induction of apoptosis in human 518A2 cells assessed as condensation of chromatin at 30 uM after 24 hrs by acridine orange based fluorescence microscopy analysis; assay type: functional, cell-based; procedure, shortened: as §3
518A2 [11] = test: Induction of apoptosis in human 518A2 cells assessed as blebbing of nuclear membrane at 30 uM after 24 hrs by acridine orange based fluorescence microscopy analysis; assay type: functional, cell-based; procedure, shortened: as §3
8505C [12] = test: Induction of apoptosis in human 8505C cells assessed as migration of phosphatidylserine from inner to outer cell membrane at 30 uM after 6 hrs by Annexin V-FITC/PI based FACS analysis; assay type: functional

Row | SMILES | IC50 (A549) | Activity (518A2 [1]) | IC50 (MCF7) | IC50 (8505C [2]) | IC50 (NIH3T3) | IC50 [3] | IC50 (DLD-1) | Activity (8505C [4]) | IC50 [5] | IC50 (A2780) | Activity (8505C [6]) | IC50 [7] | Activity (8505C [8]) | Activity (8505C [9]) | Activity (518A2 [10]) | Activity (518A2 [11]) | Activity (8505C [12])
1 | COC(=O)[C@]12CC[C@@H](C)[C@@](C)(O)[C@H]1C1=CC[C@@H]3[C@@]4(C)C[C@@H](O)[C@H](OC(=O)CCl)C(C)(C)[C@@H]4CC[C@@]3(C)[C@]1(C)CC2 | 10 µmol | Active | 6.9 µmol | 7.5 µmol | 4.2 µmol | 5.5 µmol | 6 µmol | Active | 4.1 µmol | 4.1 µmol |  |  |  |  |  |  | 
2 | CC1(C)CC[C@]2(C(=O)O)CC[C@]3(C)C(=CC[C@@H]4[C@@]5(C)C[C@@H](O)[C@H](O)C(C)(C)[C@@H]5CC[C@]43C)[C@@H]2C1 |  |  |  |  |  |  |  |  |  |  | Active |  |  |  |  |  | 
3 | COC(=O)[C@]12CC[C@@H](C)[C@@](C)(O)[C@H]1C1=CC[C@@H]3[C@@]4(C)CC(=O)[C@H](O)C(C)(C)[C@@H]4CC[C@@]3(C)[C@]1(C)CC2 |  | Active | 28.7 µmol | > 30 µmol | 19.2 µmol | > 30 µmol | > 30 µmol | Active |  | 17.8 µmol |  |  |  |  |  |  | 
4 | CC(=O)O[C@@H]1C[C@]2(C)[C@H]3CC=C4[C@H]5[C@](C(=O)O)(CC[C@@H](C)[C@@]5(C)O)CC[C@@]4(C)[C@]3(C)CC[C@H]2C(C)(C)[C@H]1OC(C)=O | > 30 µmol | Active | 20.4 µmol | > 30 µmol | 32.3 µmol | > 30 µmol | > 30 µmol | Active | 27.3 µmol | 17.6 µmol |  |  |  |  |  |  | 
5 | COC(=O)[C@]12CC[C@@H](C)[C@@](C)(O)[C@H]1C1=CC[C@@H]3[C@@]4(C)C[C@@H](O)[C@@H](O)C(C)(C)[C@@H]4CC[C@@]3(C)[C@]1(C)CC2 [EUSCAPHIC ACID METHYL ESTER] | 30.6 µmol | Active | 17.8 µmol | 29.3 µmol | > 30 µmol | 27.7 µmol | 35.8 µmol | Active | 16.4 µmol | 12.8 µmol |  | 23.4 µmol |  |  |  |  | 
6 | COC(=O)[C@]12CC[C@@H](C)[C@@](C)(O)[C@H]1C1=CC[C@@H]3[C@@]4(C)C[C@@H](OC(C)=O)C(=O)C(C)(C)[C@@H]4CC[C@@]3(C)[C@]1(C)CC2 | 31.3 µmol | Active | 14.8 µmol | > 30 µmol | 25.1 µmol | 28.9 µmol | 28.2 µmol | Active | 18.5 µmol | 9 µmol |  |  |  |  |  |  | 
7 | COC(=O)[C@]12CC[C@@H](C)[C@@](C)(O)[C@H]1C1=CC[C@@H]3[C@@]4(C)CC(=O)[C@H](OC(C)=O)C(C)(C)[C@@H]4CC[C@@]3(C)[C@]1(C)CC2 | 7.8 µmol | Active | 8.2 µmol | 7 µmol | 6.7 µmol | 5.6 µmol | 13.5 µmol | Active | 6.7 µmol | 4.4 µmol |  |  |  |  |  |  | 
8 | CC(=O)O[C@H]1[C@H](O)C[C@]2(C)[C@H]3CC=C4[C@H]5[C@](C(=O)O)(CC[C@@H](C)[C@@]5(C)O)CC[C@@]4(C)[C@]3(C)CC[C@H]2C1(C)C | > 30 µmol | Active | 26.2 µmol | > 30 µmol | > 30 µmol | > 30 µmol | > 30 µmol | Active | > 30 µmol | 28.1 µmol |  |  |  |  |  |  | 
9 | COC(=O)[C@]12CC[C@@H](C)[C@@](C)(O)[C@H]1C1=CC[C@@H]3[C@@]4(C)C[C@@H](O)[C@H](O)C(C)(C)[C@@H]4CC[C@@]3(C)[C@]1(C)CC2 [TORMENTIC ACID METHYL ESTER] |  | Active | 31.3 µmol | 42 µmol | 15.6 µmol | 31.3 µmol | 37.4 µmol | Active | 17 µmol | 23.9 µmol | Active | 47.5 µmol | Active | Active | Active | Active | 
10 | C[C@@H]1CC[C@]2(C(=O)O)CC[C@]3(C)C(=CC[C@@H]4[C@@]5(C)C[C@@H](O)[C@H](O)C(C)(C)[C@@H]5CC[C@]43C)[C@@H]2[C@]1(C)O [TOMENTIC ACID] | 31 µmol | Active | 32.3 µmol | 23.4 µmol | > 30 µmol | > 30 µmol | 31 µmol | Active | > 30 µmol | > 30 µmol | Active | 47.7 µmol |  |  |  |  | Active
11 | COC(=O)[C@]12CC[C@@H](C)[C@@](C)(O)[C@H]1C1=CC[C@@H]3[C@@]4(C)C[C@H](O)[C@H](O)C(C)(C)[C@@H]4CC[C@@]3(C)[C@]1(C)CC2 | > 30 µmol | Active | 22.6 µmol | > 30 µmol | > 30 µmol | > 30 µmol | > 30 µmol | Active | 15.3 µmol | 18.9 µmol |  |  |  |  |  |  | 
12 | CC(=O)O[C@@H]1C[C@]2(C)[C@H]3CC=C4[C@H]5[C@](C(=O)O)(CC[C@@H](C)[C@@]5(C)O)CC[C@@]4(C)[C@]3(C)CC[C@H]2C(C)(C)[C@H]1O | > 30 µmol | Active | 25.3 µmol | > 30 µmol | > 30 µmol | > 30 µmol | > 30 µmol | Active | > 30 µmol | 24.3 µmol |  |  |  |  |  |  | 
13 | COC(=O)[C@]12CC[C@@H](C)[C@@](C)(O)[C@H]1C1=CC[C@@H]3[C@@]4(C)C[C@@H](OC(=O)CCl)[C@H](O)C(C)(C)[C@@H]4CC[C@@]3(C)[C@]1(C)CC2 | 9.7 µmol | Active | 2.6 µmol | 4.6 µmol | 2.1 µmol | 4.5 µmol | 3.7 µmol | Active | 4.6 µmol | 2.6 µmol |  |  |  |  |  |  | 
14 | COC(=O)[C@]12CC[C@@H](C)[C@@](C)(O)[C@H]1C1=CC[C@@H]3[C@@]4(C)C=C(O)C(=O)C(C)(C)[C@@H]4CC[C@@]3(C)[C@]1(C)CC2 | > 30 µmol | Active | 26 µmol | 25 µmol | > 30 µmol | 17.2 µmol | > 30 µmol | Active | > 30 µmol | > 30 µmol |  |  |  |  |  |  | 
15 | COC(=O)[C@]12CC[C@@H](C)[C@@](C)(O)[C@H]1C1=CC[C@@H]3[C@@]4(C)C[C@@H](O)C(=O)C(C)(C)[C@@H]4CC[C@@]3(C)[C@]1(C)CC2 | 11.8 µmol | Active | 9.4 µmol | 12.9 µmol | 7.7 µmol | 8.9 µmol | 18 µmol | Active | 6.8 µmol | 4.9 µmol |  |  |  |  |  |  | 
